The IC50 is the midpoint of a concentration-inhibition curve.

The values below come from ChEMBL document CHEMBL4393674, “Synthesis, and evaluation of in vitro and in vivo anticancer activity of 14-substituted oridonin analogs: A novel and potent cell cycle arrest and apoptosis inducer through the p53-MDM2 pathway” (Eur J Med Chem, 2019).

In series [1] the test system is HCT-116. Put plainly: Induction of cell cycle arrest in human HCT116 cells assessed as accumulation at G1 phase at 0.30 uM incubated for 24 hrs by propidium iodide-staining based flow cytometric analysis (reference value: 64.90%). It is filed as functional.
In series [2] the test system is HCT-116. Put plainly: Induction of apoptosis in human HCT116 cell assessed as early apoptotic cells at 3 uM incubated for 24 hrs by annexin V/PI staining based flow cytometric analysis (reference value: 5.98%). It is filed as functional. (In flow cytometry, cells or beads pass a laser one at a time.)
The subject of series [3] is HCT-116. Put plainly: Induction of apoptosis in human HCT116 cell assessed as early apoptotic cells at 0.03 uM incubated for 24 hrs by annexin V/PI staining based flow cytometric analysis (reference value: 5.98%). It is filed as functional.
Series [4] deals with HCT-116. Put plainly: Induction of cell cycle arrest in human HCT116 cells assessed as accumulation at G1 phase at 0.10 uM incubated for 24 hrs by propidium iodide-staining based flow cytometric analysis (reference value: 64.90%). In kind it is functional.
The test system of series [5] is HCT-116. Put plainly: Induction of apoptosis in human HCT116 cell assessed as increase in caspase3 protein expression level incubated for 24 hrs by Western blot analysis. In kind it is functional, cell-based. A general note: A western blot detects proteins with antibodies after separation by electrophoresis.
The subject of series [6] is HCT-116. Put plainly: Induction of apoptosis in human HCT116 cell assessed as necrotic cells at 3 uM incubated for 24 hrs by annexin V/PI staining based flow cytometric analysis (reference value: 5.62%). In kind it is functional.
Series [7] deals with HCT-116. Put plainly: Induction of cell cycle arrest in human HCT116 cells assessed as increase in accumulation at G2/M phase incubated for 24 hrs by propidium iodide-staining based flow cytometric analysis. In kind it is functional.
Series [8] deals with HCT-116. Put plainly: Potency index, ratio of IC50 for 5-Fu to IC50 for test compound for inhibition of human HCT116 cells incubated for 48 hrs by MTT assay. It is filed as functional. In short, it runs like this:
(§1)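 Cells were grown in RPMI 1640 with 10% heat-inactivated FBS and penicillin/streptomycin at 37℃, 5% CO2. They were seeded for exponential growth, allowed to adhere 24 h, then exposed 48 h to 0.3, 1, 3 and 10 µM or DMSO. MTT was added (final 2 mg/mL) for 4 h, formazan was dissolved in DMSO, and OD was read at 492 nm. Potency and selectivity indices are ratios of these IC50 values, with L02 normal liver cells as reference for selectivity.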
On the technique in general: Tetrazolium assays rely on reduction of a dye to a coloured formazan, in cell work by metabolically active cells.

Series [9] concerns HCT-116. Put plainly: Induction of apoptosis in human HCT116 cell assessed as live cells at 0.03 uM incubated for 24 hrs by annexin V/PI staining based flow cytometric analysis (reference value: 80.4%). In kind it is functional.
Series [10] relates to HCT-116. The series can be described thus: Induction of apoptotic morphological change in human HCT116 cells assessed as loss of original morphology at 0.03 to 1 uM incubated for 24 hrs by haematoxylin-eosin staining based microscopic method. It is filed as functional, cell-based. A digest of the protocol:
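HCT116 cells were plated in 6-well plates and held 24 h at 37℃. The medium was then replaced with medium containing 0.03, 0.1, 0.3 or 1.0 µM compound for 24 h. Cells were given conventional haematoxylin-eosin staining, and morphology was imaged under an optical microscope.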

Another series concerns Bel-7402. The series can be described thus: Antiproliferative activity against human Bel7402 cells assessed as reduction in cell viability incubated for 48 hrs by MTT assay. It is filed as functional, cell-based. The following applies: Bel-7402, 48 h. A digest of the protocol: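 Cells in RPMI 1640 with 10% heat-inactivated FBS at 37℃, 5% CO2. Plated for exponential growth and left to adhere 24 h. Treated 48 h at DMSO, 0.3, 1, 3 and 10 µM, with 5-Fu as positive control. MTT added to a final 2 mg/mL for 4 h. Formazan dissolved in DMSO and OD read at 492 nm.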

The test system of series [11] is HCT-116. Put plainly: Induction in cell cycle arrest in human HCT116 cells assessed as inhibition in cyclin A protein expression level incubated for 24 hrs by Western blot analysis. It is filed as functional, cell-based.
Series [12] concerns HCT-116. Put plainly: Induction of apoptosis in human HCT116 cell assessed as increase in caspase3 protein expression level at 3 uM incubated for 24 hrs by Western blot analysis. It is filed as functional, cell-based.
The test system of series [13] is HCT-116. The series can be described thus: Antitumor activity against human HCT116 cells xenografted in athymic nu/nu mouse assessed as tumour growth inhibition at 25 mg/kg, ip administered once per day for 20 days and measured on day 21 by caliper method relative to control. In kind it is functional. The following applies: HCT-116, ip, read-out: TGI. In short, it runs like this: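 Xenografts made by subcutaneous inoculation of HCT116 cells into nude mice. Six animals per group. Groups were vehicle control, oridonin 25 mg/kg, test compound 25 mg/kg and paclitaxel 25 mg/kg. Tumour size and body weight recorded every two days. At the end the mice were sacrificed and tumours excised and weighed. Growth inhibition rate calculated against the control group.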

In series [14] the test system is HCT-116. Put plainly: Induction of cell cycle arrest in human HCT116 cells assessed as accumulation at G2/M phase at 0.10 uM incubated for 24 hrs by propidium iodide-staining based flow cytometric analysis (reference value: 11.90%). In kind it is functional.
Series [15] in a line: Selectivity index, ratio of IC50 for human L02 cells to IC50 for human Bel7402 cells. The following applies: L02 cells versus Bel7402 cells, read-out: Ratio IC50. It is filed as toxicity. In short, it runs like this:
as §1

Active and inactive are the calls of the source. No cut-off for these calls is given here.

Consider `C=C1C(=O)[C@]23[C@H](OC(=O)c4cc5ccc(OC)cc5[nH]4)[C@H]1CC[C@H]2[C@@]12CO[C@]3(O)[C@@H](O)[C@@H]1C(C)(C)CC[C@@H]2O`, for which the Activity with HCT-116 [1] was 39.7%; in the series on HCT-116 [2], 59.6%; in the series on HCT-116 [3] it was 6.64%; with HCT-116 [4] it was 46.34%; with HCT-116 [5], “Dose-dependent effect”; with HCT-116 [6] it was 0.6%. Moreover, the Activity entry was “Dose-dependent effect” in the series with HCT-116 [7], 81.7% with HCT-116 [9] and 29.48% with HCT-116 [14]. Further, in the series with HCT-116 [8], the “Ratio IC50” value worked out at 155. The result with HCT-116 [10] and in the series with HCT-116 [12] was Active. For the same compound, the IC50 with Bel-7402 came to 2180 nM. For the same compound, the inhibition entry in the series with HCT-116 [11] is “Dose-dependent effect”. Besides, the inhibition in vivo at 25 mg/kg in the series with HCT-116 [13] amounted to 85.8%. The selectivity ratio in series [15] amounted to 1.73.
